From ChEMBL document CHEMBL4373711, “Development of 3,5-Dinitrophenyl-Containing 1,2,4-Triazoles and Their Trifluoromethyl Analogues as Highly Efficient Antitubercular Agents Inhibiting Decaprenylphosphoryl-β-d-ribofuranose 2'-Oxidase” (J Med Chem, 2019)
pIC50: −log10 of the molar value. Values after ≈ are worked out from the molar mass of the structure shown. Active and inactive are the calls of the source. No cut-off for these calls is given here.

Columns and labels:
A-431 = assay: Cytotoxicity against human A431 cells assessed as reduction in cell viability after 48 hrs by CellTiter 96 aqueous one solution assay; assay type: cell-based; conditions: A-431, 48 h
Mycobacterium avium [1] = assay: Antimycobacterial activity against Mycobacterium avium CNCTC My 330/88 after 21 days; assay type: functional; conditions: CNCTC My 330/88, 504 h
Method in brief: (§1)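 M. avium was tested by microdilution in Šula's semisynthetic medium, with compounds dissolved in DMSO and serially diluted from 1000 down to 1. Inoculum was a 1.0 McFarland suspension diluted 10-5. Plates were incubated at 37 °C and read at 14 and 21 days. […] Isoniazid and rifampicin served as standards.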

[2] = tested on: Staphylococcus epidermidis; assay: Antibacterial activity against Staphylococcus epidermidis at highest concentration measured after 24 to 48 hrs by alamar blue dye based broth microdilution assay; assay type: functional, organism-based
Mycobacterium avium [3] = assay: Antimycobacterial activity against Mycobacterium avium CNCTC My 330/88 after 14 days; assay type: functional; conditions: CNCTC My 330/88, 336 h; method in brief: as §1
[4] = tested on: Mycobacterium tuberculosis; assay: Antimycobacterial activity against XDR Mycobacterium tuberculosis Praha 131 after 14 days; assay type: functional; conditions: Praha 131, 336 h
Method in brief: (§2)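 M. tuberculosis strains (H37Rv and clinical MDR/XDR isolates) tested by microdilution in Šula's semisynthetic medium. Compounds were dissolved in DMSO and tested at 32 to 0.03 µM in twofold steps. Inoculum was a 1.0 McFarland suspension diluted 10-3. Plates were incubated at 37 °C and read at 14 and 21 days.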

[5] = tested on: Mycobacterium tuberculosis; assay: Antimycobacterial activity against XDR Mycobacterium tuberculosis Praha 131 after 21 days; assay type: functional; conditions: Praha 131, 504 h; method in brief: as §2
Mycobacterium kansasii [6] = assay: Antimycobacterial activity against Mycobacterium kansasii 6509/96 after 7 days; assay type: functional; conditions: 6509/96, 168 h
Method in brief: (§3)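 Microdilution in Šula's semisynthetic medium; compounds in DMSO at 32–0.03 µM. Inoculum from 1.0 McFarland suspension diluted 10-4. […] Isoniazid and rifampicin as reference drugs.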

Escherichia coli = assay: Antibacterial activity against Escherichia coli ATCC 25922 CCM 3954 at highest concentration measured after 24 to 48 hrs by alamar blue dye based broth microdilution assay; assay type: functional, organism-based
Lichtheimia corymbifera = assay: Antifungal activity against Lichtheimia corymbifera CCM 8077 at highest concentration measured after 24 to 48 hrs by alamar blue dye based broth microdilution assay; assay type: functional, organism-based
Candida parapsilosis = assay: Antifungal activity against Candida parapsilosis ATCC 22019 CCM 8260 at highest concentration measured after 24 to 48 hrs by alamar blue dye based broth microdilution assay; assay type: functional, organism-based
Candida albicans = assay: Antifungal activity against Candida albicans ATCC 24433 CCM 8320 at highest concentration measured after 24 to 48 hrs by alamar blue dye based broth microdilution assay; assay type: functional, organism-based
[7] = Cytotoxicity against human HepG2 cells assessed as cell viability at 30 uM after 48 hrs by CellTiter 96 aqueous one solution assay relative to control; assay type: cell-based; conditions: read-out: Activity
Method in brief: (§4)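 HepG2 (DMEM, 10% FBS, 1 mM pyruvate) or A431 (DMEM, 10% FBS) seeded 10,000 cells/well, 24 h at 37 °C, 5% CO2, then 30 µM compound for 48 h. MTS reagent 60 min, absorbance 490 nm, background subtracted; 0.1% DMSO vehicle = 100%, 10% SDS = 0% viability.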

Mycobacterium kansasii [8] = assay: Antimycobacterial activity against Mycobacterium kansasii 6509/96 after 14 days; assay type: functional; conditions: 6509/96, 336 h; method in brief: as §3
Mycobacterium kansasii [9] = assay: Antimycobacterial activity against Mycobacterium kansasii CNCTC My 235/80 after 21 days; assay type: functional; conditions: CNCTC My 235/80, 504 h; method in brief: as §3
[10] = Cytotoxicity against human A431 cells assessed as cell viability at 30 uM after 48 hrs by CellTiter 96 aqueous one solution assay relative to control; assay type: cell-based, A-431; conditions: read-out: Activity; method in brief: as §4
Aspergillus flavus = assay: Antifungal activity against Aspergillus flavus CCM 8363 at highest concentration measured after 24 to 48 hrs by alamar blue dye based broth microdilution assay; assay type: functional, organism-based
Staphylococcus aureus [11] = assay: Antibacterial activity against Staphylococcus aureus subsp. aureus ATCC 29213 CCM 4223 at highest concentration measured after 24 to 48 hrs by alamar blue dye based broth microdilution assay; assay type: functional, organism-based
Enterococcus faecalis = assay: Antibacterial activity against Enterococcus faecalis ATCC 29212 CCM 4224 at highest concentration measured after 24 to 48 hrs by alamar blue dye based broth microdilution assay; assay type: functional, organism-based
HepG2 = assay: Cytotoxicity against human HepG2 cells assessed as reduction in cell viability after 48 hrs by CellTiter 96 aqueous one solution assay; assay type: cell-based; conditions: HepG2, 48 h
Staphylococcus aureus [12] = assay: Antibacterial activity against methicillin-resistant Staphylococcus aureus subsp. aureus ATCC 43300 CCM 4750 at highest concentration measured after 24 to 48 hrs by alamar blue dye based broth microdilution assay; assay type: functional, organism-based
Mycobacterium kansasii [13] = assay: Antimycobacterial activity against Mycobacterium kansasii CNCTC My 235/80 after 7 days; assay type: functional; conditions: CNCTC My 235/80, 168 h; method in brief: as §3
Pichia kudriavzevii = assay: Antifungal activity against Candida krusei ATCC 6258 CCM8271 at highest concentration measured after 24 to 48 hrs by alamar blue dye based broth microdilution assay; assay type: functional, organism-based
Serratia marcescens = assay: Antibacterial activity against Serratia marcescens at highest concentration measured after 24 to 48 hrs by alamar blue dye based broth microdilution assay; assay type: functional, organism-based
[14] = tested on: Trichophyton interdigitale; assay: Antifungal activity against Trichophyton interdigitale ATCC 9533 CCM 8377 at highest concentration measured after 72 to 120 hrs by alamar blue dye based broth microdilution assay; assay type: functional
Mycobacterium kansasii [15] = assay: Antimycobacterial activity against Mycobacterium kansasii 6509/96 after 21 days; assay type: functional; conditions: 6509/96, 504 h; method in brief: as §3
[16] = tested on: Mycobacterium tuberculosis; assay: Antimycobacterial activity against Mycobacterium tuberculosis H37Rv CNCTC My 331/88 after 14 days; assay type: functional; conditions: H37Rv CNCTC My 331/88, 336 h; method in brief: as §2
[17] = tested on: Mycobacterium tuberculosis; assay: Antimycobacterial activity against Mycobacterium tuberculosis H37Rv CNCTC My 331/88 after 21 days; assay type: functional; conditions: H37Rv CNCTC My 331/88, 504 h; method in brief: as §2
Klebsiella pneumoniae = assay: Antibacterial activity against Klebsiella pneumoniae at highest concentration measured after 24 to 48 hrs by alamar blue dye based broth microdilution assay; assay type: functional, organism-based
Aspergillus fumigatus = assay: Antifungal activity against Aspergillus fumigatus ATCC 204305 at highest concentration measured after 24 to 48 hrs by alamar blue dye based broth microdilution assay; assay type: functional, organism-based
Candida tropicalis = assay: Antifungal activity against Candida tropicalis ATCC 750 CCM 8264 at highest concentration measured after 24 to 48 hrs by alamar blue dye based broth microdilution assay; assay type: functional, organism-based
Mycobacterium kansasii [18] = assay: Antimycobacterial activity against Mycobacterium kansasii CNCTC My 235/80 after 14 days; assay type: functional; conditions: CNCTC My 235/80, 336 h; method in brief: as §3
Pseudomonas aeruginosa = assay: Antibacterial activity against Pseudomonas aeruginosa ATCC 27853 CCM 3955 at highest concentration measured after 24 to 48 hrs by alamar blue dye based broth microdilution assay; assay type: functional, organism-based

SMILES | pIC50 (A-431) | MIC99 (Mycobacterium avium [1]) [µM] | Activity [2] | MIC99 (Mycobacterium avium [3]) [µM] | MIC99 [4] [µM] | MIC99 [5] [µM] | MIC99 (Mycobacterium kansasii [6]) [µM] | Activity (Escherichia coli) | Activity (Lichtheimia corymbifera) | Activity (Candida parapsilosis) | Activity (Candida albicans) | viability at 48 h, 30 µM [7] [%] | MIC99 (Mycobacterium kansasii [8]) [µM] | MIC99 (Mycobacterium kansasii [9]) [µM] | viability at 48 h, 30 µM [10] [%] | Activity (Aspergillus flavus) | Activity (Staphylococcus aureus [11]) | Activity (Enterococcus faecalis) | pIC50 (HepG2) | Activity (Staphylococcus aureus [12]) | further results
CCn1c(SCc2ccccc2)nnc1-c1cc([N+](=O)[O-])cc([N+](=O)[O-])c1 | < 4.52 | 250 (≈ 96.4 µg/mL) | inactive | 250 (≈ 96.4 µg/mL) | 0.03 (≈ 0.0116 µg/mL) | 0.03 (≈ 0.0116 µg/mL) | 0.03 (≈ 0.0116 µg/mL) | inactive | inactive | inactive | inactive | 156 | 0.03 (≈ 0.0116 µg/mL) | 0.03 (≈ 0.0116 µg/mL) | 90 | inactive | inactive | inactive | < 4.52 | inactive | MIC99 (Mycobacterium kansasii [13]): 0.03 µM (≈ 0.0116 µg/mL); Activity (Pichia kudriavzevii): inactive; Activity (Serratia marcescens): inactive; Activity [14]: inactive; MIC99 (Mycobacterium kansasii [15]): 0.03 µM (≈ 0.0116 µg/mL); MIC99 [16]: 0.03 µM (≈ 0.0116 µg/mL); MIC99 [17]: 0.03 µM (≈ 0.0116 µg/mL); Activity (Klebsiella pneumoniae): inactive; Activity (Aspergillus fumigatus): inactive; Activity (Candida tropicalis): inactive; MIC99 (Mycobacterium kansasii [18]): 0.03 µM (≈ 0.0116 µg/mL); Activity (Pseudomonas aeruginosa): inactive
CCCCCCCCSc1nnc(-c2cc([N+](=O)[O-])cc([N+](=O)[O-])c2)n1Cc1ccccc1 | < 4.52 | 250 (≈ 117 µg/mL) | inactive | 250 (≈ 117 µg/mL) | 0.125 (≈ 0.0587 µg/mL) | 0.25 (≈ 0.117 µg/mL) | 0.06 (≈ 0.0282 µg/mL) | inactive | inactive | inactive | inactive | 99 | 0.06 (≈ 0.0282 µg/mL) | 0.125 (≈ 0.0587 µg/mL) | 131 | inactive | inactive | inactive | < 4.52 | inactive | MIC99 (Mycobacterium kansasii [13]): 0.06 µM (≈ 0.0282 µg/mL); Activity (Pichia kudriavzevii): inactive; Activity (Serratia marcescens): inactive; Activity [14]: inactive; MIC99 (Mycobacterium kansasii [15]): 0.125 µM (≈ 0.0587 µg/mL); MIC99 [16]: 0.06 µM (≈ 0.0282 µg/mL); MIC99 [17]: 0.125 µM (≈ 0.0587 µg/mL); Activity (Klebsiella pneumoniae): inactive; Activity (Aspergillus fumigatus): inactive; Activity (Candida tropicalis): inactive; MIC99 (Mycobacterium kansasii [18]): 0.06 µM (≈ 0.0282 µg/mL); Activity (Pseudomonas aeruginosa): inactive
Cn1c(SCc2ccc(Cl)c(Cl)c2)nnc1-c1cc([N+](=O)[O-])cc([N+](=O)[O-])c1 | < 4.52 | > 500 | inactive | > 500 | 0.06 (≈ 0.0264 µg/mL) | 0.06 (≈ 0.0264 µg/mL) | 0.06 (≈ 0.0264 µg/mL) | inactive | inactive | inactive | inactive | 110 | 0.125 (≈ 0.055 µg/mL) | 0.5 (≈ 0.22 µg/mL) | 92 | inactive | inactive | inactive | < 4.52 | inactive | MIC99 (Mycobacterium kansasii [13]): 0.125 µM (≈ 0.055 µg/mL); Activity (Pichia kudriavzevii): inactive; Activity (Serratia marcescens): inactive; Activity [14]: inactive; MIC99 (Mycobacterium kansasii [15]): 0.125 µM (≈ 0.055 µg/mL); MIC99 [16]: 0.06 µM (≈ 0.0264 µg/mL); MIC99 [17]: 0.06 µM (≈ 0.0264 µg/mL); Activity (Klebsiella pneumoniae): inactive; Activity (Aspergillus fumigatus): inactive; Activity (Candida tropicalis): inactive; MIC99 (Mycobacterium kansasii [18]): 0.25 µM (≈ 0.11 µg/mL); Activity (Pseudomonas aeruginosa): inactive
